Active and inactive are the calls of the source. No cut-off for these calls is given here.
Columns and labels:
Rattus norvegicus [1] = test: Inhibition of pituitary gonadotropin activity in rat assessed as decrease of ovarian weight at 50 mg/kg, sc for 14 days; conditions: Pituitary gland
Rattus norvegicus [2] = test: Inhibition of pituitary gonadotropin activity in rat assessed as decrease of ventral prostate weight at 100 mg/kg, po for 14 days; assay type: functional, organism-based; set-up: dose 100 mg/kg; conditions: Pituitary gland
How it was run: (§1)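 Mature male rats were dosed orally at 100 mg/kg in ethanol-oil vehicle for 14 days. Ventral prostate, seminal vesicle and testicular weights were then compared against controls for significance.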

Rattus norvegicus [3] = test: Inhibition of pituitary gonadotropin activity in rat assessed as decrease of seminal vesicles weight at 100 mg/kg, po for 14 days; assay type: functional, organism-based; set-up: dose 100 mg/kg; conditions: Pituitary gland
How it was run: as §1

Homo sapiens [4] = test: Drug metabolism in human assessed as metabolite level treated with 800 mg, po of danazol in urine after 24 hrs by TLC analysis; assay type: ADME, organism-based; conditions: in vivo
How it was run: (§2)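 Urine was collected from one subject given 800 mg/day orally for 7 days. Metabolites were isolated from the urine, purified in separate chromatographic systems, and identified against synthetic reference material by UV spectra in methanol and by mass spectra.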

Rattus norvegicus [5] = test: Inhibition of pituitary gonadotropin activity in rat assessed as decrease of number of vaginal estrous days at 50 mg/kg, sc for 14 days; conditions: Pituitary gland
Rattus norvegicus [6] = test: Inhibition of pituitary gonadotropin activity in rat assessed as decrease of testicular weight at 100 mg/kg, po for 14 days; assay type: functional, organism-based; set-up: dose 100 mg/kg; conditions: Pituitary gland
How it was run: as §1

Rattus norvegicus [7] = test: Inhibition of pituitary gonadotropin activity in rat assessed as decrease of ovarian weight at 25 mg/kg, sc for 14 days; conditions: Pituitary gland
Rattus norvegicus [8] = test: Inhibition of pituitary gonadotropin activity in rat assessed as decrease of number of vaginal estrous days at 25 mg/kg, sc for 14 days; conditions: Pituitary gland
[9] = Drug metabolism in rhesus monkey assessed as metabolite level in urine treated with at 50 mg/kg, po bid of danazol after 24 hrs by TLC analysis; assay type: ADME, organism-based, Macaca mulatta; set-up: dose 50 mg/kg, route oral; conditions: in vivo
Homo sapiens [10] = test: Drug metabolism in human assessed as 6beta,17-dihydroxy-2alpha-(hydroxymethyl)-17alpha-pregn-4-en-20-yn-3-one level in urine at 800 mg, po after 24 hrs by TLC analysis; assay type: ADME, organism-based; conditions: in vivo
How it was run: as §2

[11] = Drug metabolism in rhesus monkey assessed as 17-hydroxy-17alpha-pregn-4-en-20-yn-3-one level in urine at 50 mg/kg, po bid after 24 hrs by TLC analysis; assay type: ADME, organism-based, Macaca mulatta; set-up: dose 50 mg/kg, route oral; conditions: in vivo
Homo sapiens [12] = test: Drug metabolism in human assessed as 6beta,17-dihydroxy-2-(hydroxymethyl)-17alpha-pregna-1,4-dien-20-yn-3-one level in urine at 800 mg, po after 24 hrs by TLC analysis; assay type: ADME, organism-based; conditions: in vivo
How it was run: as §2

Rattus norvegicus [13] = test: Inhibition of pituitary gonadotropin activity in rat assessed as decrease of number of vaginal estrous days at 20 mg/kg, sc for 14 days; conditions: Pituitary gland
Homo sapiens [14] = test: Drug metabolism in human assessed as 17-hydroxy-2-(hydroxymethyl)-17alpha-pregna-1,4-dien-20-yn-3-one level in urine at 800 mg, po after 24 hrs by TLC analysis; assay type: ADME, organism-based; conditions: in vivo
How it was run: as §2

Rattus norvegicus [15] = test: Inhibition of pituitary gonadotropin activity in rat assessed as decrease of ovarian weight at 20 mg/kg, sc for 14 days; conditions: Pituitary gland
Homo sapiens [16] = test: Drug metabolism in human assessed as 17-hydroxy-2alpha-(hydroxymethyl)-17apregn-4-en-20-yn-3-one level in urine at 800 mg, po after 24 hrs by TLC analysis; assay type: ADME, organism-based; conditions: in vivo
How it was run: as §2

Compound	inhibition (Rattus norvegicus [1])	inhibition (Rattus norvegicus [2])	inhibition (Rattus norvegicus [3])	Drug metabolism (Homo sapiens [4])	inhibition (Rattus norvegicus [5])	inhibition (Rattus norvegicus [6])	inhibition (Rattus norvegicus [7])	inhibition (Rattus norvegicus [8])	Drug metabolism [9]	Drug metabolism (Homo sapiens [10])	Drug metabolism [11]	Drug metabolism (Homo sapiens [12])	inhibition (Rattus norvegicus [13])	Drug metabolism (Homo sapiens [14])	inhibition (Rattus norvegicus [15])	Drug metabolism (Homo sapiens [16])
C#C[C@]1(O)CC[C@H]2[C@@H]3C[C@@H](O)C4=CC(=O)C(CO)=C[C@]4(C)[C@H]3CC[C@@]21C	inactive	inactive	inactive	metabolite_detected	inactive	inactive										
C#C[C@]1(O)CC[C@H]2[C@@H]3CCC4=CC(=O)CC[C@]4(C)[C@H]3CC[C@@]21C [ETHISTERONE]		inactive	inactive			inactive	inactive	inactive	metabolite_detected							
C#C[C@]1(O)CC[C@H]2[C@@H]3CCC4=Cc5oncc5C[C@]4(C)[C@H]3CC[C@@]21C [DANAZOL]		Active	Active			Active				metabolite_detected	metabolite_detected	metabolite_detected	Active	metabolite_detected	Active	metabolite_detected
C#C[C@]1(O)CC[C@H]2[C@@H]3CCC4=CC(=O)C(CO)=C[C@]4(C)[C@H]3CC[C@@]21C		inactive	inactive	metabolite_detected		inactive	inactive	inactive								
C#C[C@]1(O)CC[C@H]2[C@@H]3CCC4=CC(=O)[C@H](CO)C[C@]4(C)[C@H]3CC[C@@]21C	inactive	inactive	inactive	metabolite_detected	inactive	inactive										
C#C[C@]1(O)CC[C@H]2[C@@H]3C[C@@H](O)C4=CC(=O)[C@H](CO)C[C@]4(C)[C@H]3CC[C@@]21C	inactive	inactive	inactive	metabolite_detected	inactive	inactive										

Source: ChEMBL document CHEMBL3244010, “Isolation, synthesis, and biological activity of five metabolites of danazol” (J Med Chem, 1977)
